How the values were obtained:
[1] = system: B-cell lymphomas; details: phase I clinical trial; cited from earlier work
[2] = system: lymphoma cell lines; test: Synergy in cell viability assay by excess over bliss; assay type: cell-based; details: for synergy in combination with romidepsin: EZH2 inhibitor combined with romidepsin (Supplementary Fig S3)
[3] = system: SU-DHL-10; test: Cell viability assay, single agent IC50; assay type: cell-based; details: Homo sapiens, SU-DHL10, 72 h, read-out: in vitro IC50 of romidepsin in SU-DHL-10
[4] = prior work, combination therapy alisertib + romidepsin; cited from earlier work
[5] = mouse, in vivo; for median Cmax: ip
[6] = system: H3K27; test: H3K27 acetylation/methylation in HEK 293T cells; assay type: cell-based; details: single agent exposure
In short: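 HEK293 cells were transfected in OPTI-MEM with a human HDAC2 shRNA or scramble plasmid using Lipofectamine 3000. They were puromycin-selected and monitored for GFP by flow cytometry and fluorescence microscopy until a stable line formed. The stable HDAC2-knockdown or scramble cells were then exposed to an EZH2 inhibitor test compound, and H3K27 methylation status was assessed.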

Row | SMILES | synergy in combination with romidepsin [2] | Cmax translated to molar concentration [5] | median Cmax [5] | other results
1 | CCN(c1cc(-c2ccc(CN3CCOCC3)cc2)cc(C(=O)NCc2c(C)cc(C)[nH]c2=O)c1C)C1CCOCC1 [tazemetostat] | – | – | – | overall response rate [1]: 38%
2 | CCN(c1cc(C#CCN2CCOCC2)cc(C(=O)NCc2c(C)cc(C)[nH]c2=O)c1C)[C@H]1CC[C@H](N(C)CCOC)CC1 [EPZ011989] | demonstrated synergy | – | – | –
3 | COc1cc(C)[nH]c(=O)c1CNC(=O)c1c(C)n([C@H](C)C2CCN(CC(F)(F)F)CC2)c2ccccc12 [CPI-1205] | demonstrated synergy | – | – | –
4 | Nc1ccc(-c2cccs2)cc1NC(=O)c1ccc2nc(N3CCNCC3)ccc2c1 [ACY957] | – | – | – | synergy in combination with GSK126 (EOB) ([2]; ACY957 combined with GSK126, 4 GC-DLBCL cell lines): synergistic
5 | C/C=C1\NC(=O)[C@H]2CSSCC/C=C/[C@H](CC(=O)N[C@H](C(C)C)C(=O)N2)OC(=O)[C@H](C(C)C)NC1=O [romidepsin] | – | 0.18 µM | 98.24 ± 62.50 ng/mL | IC50 [3]: 2.59 nM; intratumor levels after combination of alisertib and romidepsin [4]: below the level of detection
6 | CC[C@H](C)n1cc(C)c2c(C(=O)NCc3c(C)cc(C)[nH]c3=O)cc(-c3ccc(N4CCNCC4)nc3)cc21 [GSK126] | – | 3.15 µM | 1657.5 ± 413.6 ng/mL | status of acetylation or methylation of H3K27 [6]: did not significantly change; serum AUC0-last [5]: 2828.57 ng·h/mL

Source: paper PMC6726529 (Clinical cancer research : an official journal of the …, 2019)
